# PubChem BioAssay
# The source made the active and inactive calls.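 Rule for the calls, unless noted: active = GFP response above 150% of the DMSO level; inconclusive = fewer than 70 events counted for a yeast strain; inactive = the rest.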
# Legend:
# [1] = RPL19A-GFP modulators, yeast TOR pathway, confirmation, cell-based, S. cerevisiae, flow cytometry, cherry picks, mother/daughter gates (AID 2270;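 active = GFP response below 50% of the DMSO control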); details: S. cerevisiae RPL19A-GFP strain, 3 h, at 10 µM, stronger effect = lower value, 100 = same GFP as DMSO wells
# [2] = LAP4-GFP expression modulators in yeast, confirmation, cell-based, cherry picks, flow cytometry, mother/daughter gates (AID 2271;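 active = GFP response above 150% of the DMSO control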;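 note: ratio of sample to DMSO plate mean so 100% equals DMSO level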); details: S. cerevisiae LAP4-GFP strain, 3 h, at 10 µM, stronger effect = higher value, 100 means same as DMSO control
# Summary of the method: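 Measured by: GFP by flow cytometry. Test system: GFP-fusion yeast strain. Input: yeast cells seeded at OD600 of 0.2. Timing: 30 °C, 3 h compound incubation, rotating. Buffer or medium: synthetic complete medium for yeast. Benchmarks: DMSO-only negative wells, rapamycin 400 ng/mL positive wells. Compound: 10 µM single dose.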
# [3] = modulators of MEP2-GFP levels in yeast, confirmation, S. cerevisiae, flow cytometry GFP, cherry picks (AID 2272;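 active = GFP response above 150% of the DMSO control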;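 note: ratio of well signal to plate DMSO mean so 100% equals DMSO level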); details: S. cerevisiae MEP2-GFP strain, 3 h, at 10 µM, stronger effect = higher value
# [4] = AGP1-GFP expression modulators, hit retest, confirmation, cell-based, flow cytometry, S. cerevisiae, cherry picks (AID 2273);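 note: median GFP channel fluorescence over the whole cell population gate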; details: S. cerevisiae AGP1-GFP strain, 3 h, at 10 µM
# [5] = modulators of CIT2-GFP expression in yeast, confirmation, S. cerevisiae, GFP fusion, cherry picks, mother/daughter gates (AID 2274); details: S. cerevisiae CIT2-GFP strain, flow cytometry, 3 h, at 10 µM, stronger effect = higher value
# [6] = measured here: daughter cell gate
# [7] = measured here: mother cell gate
# [8] = measured here: daughter cell gate response
# [9] = measured here: mother cell gate response
SMILES,GFP response vs DMSO [1],"GFP response vs DMSO [1, 6]","GFP response vs DMSO [1, 7]",GFP response relative to DMSO [2],"GFP response relative to DMSO [2, 8]","GFP response relative to DMSO [2, 9]",GFP response vs DMSO [3],"GFP response, % of DMSO [4]","GFP response, % of DMSO [5]","GFP response, % of DMSO [5, 6]","GFP response, % of DMSO [5, 7]"
CC(C)Oc1ccc(C(=O)/C=C2/C(=O)Nc3ccccc32)cc1,88.2% (inactive),83.8%,80.3%,161% (active),119%,161%,111% (inactive),123% (inactive),110% (inactive),93.2%,98.7%
CC(=O)c1ccccc1NCC(=O)Nc1ccc(C)cc1,96.3% (inactive),95%,96%,99.8% (inactive),98.2%,101%,103% (inactive),100% (inactive),93.4% (inactive),95.2%,92.8%
Cc1ccc(N2C(=O)CC(Sc3ncn[nH]3)C2=O)cc1C (stereo not drawn),106% (inactive),111%,101%,137% (inactive),133%,140%,109% (inactive),100% (inactive),104% (inactive),112%,97.3%
CCN(CC(=O)NC(C)(C)C)C(=O)COc1c(Cl)cc(Cl)c2ccc(C)nc12,100% (inactive),101%,99.7%,127% (inactive),121%,125%,126% (inactive),102% (inactive),108% (inactive),111%,100%
O=C1Nc2ccc(Br)cc2/C1=C/C1CC=CCC1 (stereo not drawn),106% (inactive),100%,105%,131% (inactive),122%,135%,133% (inactive),111% (inactive),108% (inactive),108%,104%
CC(C)(C)C(=O)NCC12C=CC(O1)C1C(=O)N(c3ccccc3)C(=O)C12 (stereo not drawn),94% (inactive),96.1%,92.9%,108% (inactive),108%,111%,110% (inactive),104% (inactive),106% (inactive),105%,105%
Cc1cccc(Sc2ccc([N+](=O)[O-])cn2)c1,98.6% (inactive),98.9%,98%,92.4% (inactive),92%,92%,105% (inactive),104% (inactive),103% (inactive),103%,104%
CCCOc1ccc(N2C(=O)CC(SCCN)C2=O)cc1 (stereo not drawn),93.5% (inactive),92.9%,94.6%,101% (inactive),102%,99.3%,98.3% (inactive),92.3% (inactive),98.3% (inactive),101%,96.1%
COc1ccc(NC(=O)/C(Cl)=C(/Cl)S(=O)Cc2ccccc2)cn1 (stereo not drawn),104% (inactive),114%,95.5%,262% (active),227%,243%,118% (inactive),103% (inactive),114% (inactive),134%,99.1%
COCCNC(=O)/C(C#N)=C/c1c(N2CC(C)OC(C)C2)nc2ccccn2c1=O (stereo not drawn),100% (inactive),98.6%,100%,98.2% (inactive),95.9%,97.3%,103% (inactive),98.8% (inactive),102% (inactive),101%,101%
O=C(N/N=C/c1ccc(OCCCF)cc1)c1cc(OCC(F)(F)F)ccc1OCC(F)(F)F,98% (inactive),100%,98.2%,97.4% (inactive),98.7%,101%,102% (inactive),97.2% (inactive),95.2% (inactive),94.8%,97.7%
COc1ccccc1N1C(=O)CC(Sc2ncccc2C(=O)O)C1=O (stereo not drawn),100% (inactive),98.4%,100%,95% (inactive),95.6%,97.2%,100% (inactive),99.2% (inactive),100% (inactive),99.7%,99.8%
O=C(NCCCSc1ccccc1)c1cc(Br)ccc1O,97.8% (inactive),97.1%,99.2%,106% (inactive),104%,108%,100% (inactive),93.3% (inactive),98.3% (inactive),99.1%,99.7%
COc1ccc(CC2=CC(=O)c3ccccc3C2=O)cc1,99.7% (inactive),99.3%,99.3%,101% (inactive),99.3%,102%,104% (inactive),94.5% (inactive),96.4% (inactive),96.4%,94.5%
O=C(Cc1ccc(Cl)cc1)Nc1ccc(Br)cn1,103% (inactive),100%,103%,108% (inactive),106%,111%,118% (inactive),113% (inactive),105% (inactive),112%,99.3%
COc1ccc(CN2CN(C(C)C)CSC2=S)cc1,98.8% (inactive),96.7%,92.1%,112% (inactive),106%,107%,146% (inactive),107% (inactive),80.8% (inactive),80.1%,75.1%
Cc1cc(NCCCN2CCOCC2)n2nc(C)c(-c3ccc(F)cc3)c2n1,95.3% (inactive),95.9%,95.6%,104% (inactive),97.5%,105%,103% (inactive),101% (inactive),97.2% (inactive),95.8%,99.3%

SMILES,GFP response vs DMSO [1],"GFP response vs DMSO [1, 6]","GFP response vs DMSO [1, 7]",GFP response relative to DMSO [2],"GFP response relative to DMSO [2, 8]","GFP response relative to DMSO [2, 9]",GFP response vs DMSO [3],"GFP response, % of DMSO [4]","GFP response, % of DMSO [5]","GFP response, % of DMSO [5, 6]","GFP response, % of DMSO [5, 7]"
COc1cc(OC)cc(C(=O)N2CCN(c3ccccc3F)CC2)c1,98.6% (inactive),97.3%,99.1%,97.4% (inactive),98.7%,98.3%,100% (inactive),98.3% (inactive),99.1% (inactive),99.7%,98.7%
COc1cccc2c1Oc1ncccc1N(C(=O)CCC(=O)NCc1ccc(F)cc1)C2,98% (inactive),98.1%,98.2%,101% (inactive),101%,99.3%,102% (inactive),96.6% (inactive),105% (inactive),105%,104%
CCOC(=O)c1cnn(-c2cc(C)nc3c(-c4ccccc4)c(C)nn23)c1N,96.6% (inactive),97.4%,96.6%,95.4% (inactive),96%,94%,105% (inactive),94.3% (inactive),98.3% (inactive),99.1%,97.3%
Cc1nnc(NC(=O)c2ccc(S(=O)(=O)N3CCCCCC3)cc2)o1,99.4% (inactive),99.3%,100%,97% (inactive),97.5%,97.3%,101% (inactive),99% (inactive),100% (inactive),103%,96.8%
N#CC(C(=O)NCc1ccccc1)c1nc2ccccc2nc1N1CCCC1 (stereo not drawn),103% (inactive),102%,104%,114% (inactive),108%,117%,117% (inactive),99.6% (inactive),111% (inactive),108%,109%
Cc1ccc(CN2CCSc3sccc3C2=O)cc1,84.4% (inactive),83.1%,85.5%,142% (inactive),130%,145%,96.8% (inactive),97.1% (inactive),75.5% (inactive),72.1%,76%
O=C(O)c1ccccc1C(=O)N1CCN(c2ccccc2)CC1,99.2% (inactive),99.9%,99.7%,96.7% (inactive),96%,96.1%,98.3% (inactive),101% (inactive),103% (inactive),105%,102%
COc1ccc(-c2csc(N(CC(C)C)C(=O)c3ccco3)n2)cc1,98.2% (inactive),100%,97.7%,101% (inactive),101%,100%,101% (inactive),100% (inactive),98.6% (inactive),101%,97.1%
CCc1oc2ccccc2c1C(=O)CCN1CCCCC1,99.6% (inactive),98.4%,99.6%,102% (inactive),99.1%,103%,101% (inactive),101% (inactive),98.8% (inactive),99.2%,96.8%
Cc1cccn2c(=O)c(/C=C(\C#N)C(=O)NC3CCS(=O)(=O)C3)c(N3CCC(C)CC3)nc12 (stereo not drawn),102% (inactive),101%,102%,96.2% (inactive),97.2%,95.2%,102% (inactive),101% (inactive),107% (inactive),99.7%,109%
CCNC(=O)c1c(O)c2cccc3c2n(c1=O)CC3,103% (inactive),101%,103%,103% (inactive),101%,105%,94.7% (inactive),99% (inactive),98.8% (inactive),101%,98.1%
COc1cc(NC(=O)c2oc3ccccc3c2C)ccc1NC(=O)c1ccco1,98% (inactive),97.8%,98.4%,97.7% (inactive),99%,100%,110% (inactive),102% (inactive),98.6% (inactive),97.6%,99.3%
COCCNc1c(-c2ccc(O)cc2)nc2ccc(Cl)cn12,97.6% (inactive),97.4%,97.7%,99.2% (inactive),99.2%,98.3%,98.3% (inactive),93.1% (inactive),98.3% (inactive),99.1%,97.3%
N#C/C(=C\c1c(N2CCCCCC2)nc2ccccn2c1=O)C(=O)NC1CCS(=O)(=O)C1 (stereo not drawn),99.9% (inactive),101%,99.7%,105% (inactive),107%,103%,116% (inactive),98.7% (inactive),109% (inactive),111%,108%
COc1cc(/C=C2\N=C(C)OC2=O)cc(Cl)c1OC(C)=O,107% (inactive),109%,102%,117% (inactive),115%,118%,105% (inactive),99.8% (inactive),108% (inactive),112%,103%
Cc1ccc(S(=O)(=O)c2ccc([N+](=O)[O-])cn2)cc1,93.2% (inactive),99.5%,84.5%,185% (active),156%,177%,139% (inactive),115% (inactive),103% (inactive),114%,93.4%
